Only some compounds are listed: those with a hit (about 2.2% of all), similar ones and a draw of the others.
FLuc inhib CS = firefly luciferase enzyme inhibitors, primary screen, artefact control for luciferase-based inhibitor screens, biochemical, luminescence, ATPLite; Luciferin 4-monooxygenase (Photinus pyralis), P08659; 10 min; 1.5% of 200,000 active; inhibition, % at 10 µM;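 active = inhibition above about 50% when tested at 10 µM, limit read from the data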
Target sequence (P08659 whole entry, looked up): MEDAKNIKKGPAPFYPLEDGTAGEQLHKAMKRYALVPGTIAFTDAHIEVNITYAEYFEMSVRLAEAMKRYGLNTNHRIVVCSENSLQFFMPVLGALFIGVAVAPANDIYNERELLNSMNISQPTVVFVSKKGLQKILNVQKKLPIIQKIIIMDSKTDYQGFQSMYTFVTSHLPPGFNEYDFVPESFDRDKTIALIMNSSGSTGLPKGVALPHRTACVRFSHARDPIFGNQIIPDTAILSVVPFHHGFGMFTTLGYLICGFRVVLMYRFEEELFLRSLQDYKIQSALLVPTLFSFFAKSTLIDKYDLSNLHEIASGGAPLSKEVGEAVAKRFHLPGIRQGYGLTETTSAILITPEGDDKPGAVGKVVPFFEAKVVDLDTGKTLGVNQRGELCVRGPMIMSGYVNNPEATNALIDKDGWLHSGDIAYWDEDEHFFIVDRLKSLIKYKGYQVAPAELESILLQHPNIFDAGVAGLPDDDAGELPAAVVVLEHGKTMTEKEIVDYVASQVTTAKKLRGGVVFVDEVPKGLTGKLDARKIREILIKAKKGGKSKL
NF-kB neuron act = activators of NF-kB expression in neurons, primary screen, cell-based, HTS; human neuronal cells, NF-kB reporter expression; active compounds read high; fold change at 12.5 µM; 1.6% of 190,000 active; AID 1239, 2008; in the data active = fold change above about 3.3
FLuc act counter = FLuc activators, initial screening, artefact control for FLuc-dependent activation tests, biochemical, ATPlite luminescence | Luciferin 4-monooxygenase (Photinus pyralis), P08659 | ATPlite luciferase biochemical, 10 min; 0 = ATP-free wells, 1 = DMSO control | activation factor at 10 µM | 200,000 tested, under 10 active | AID 1027, 2008;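 active = luciferase activation factor, scaled between plate controls, of at least 2 with compound at 10 µM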
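Material: luciferase plus luciferin reagent, cell-free. Medium: PBS buffer for ATP. Also added: ATP substrate, dispensed from a 10.24 µM working solution in PBS. Doses: test compounds dosed from 2 mM stocks in 100% DMSO. Incubation: 10 min post-reagent at room temperature. Technique: light output (luminescence). Read-out basis: luminescence gain marking luciferase activators.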
TRAIL sens C8 = viability loss with TRAIL in NB7+C8 cells, primary screen, TRAIL sensitizer project, cell-based, ATPlite luminescence | inhibition (viability loss, TRAIL sensitization), % at 10 µM | 1% of 360,000 active | AID 624354, 2012;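 active = compounds causing at least 50% loss of cell viability in the single-dose screen, relative to plate controls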
APP 5'UTR act = activators of APP 5'UTR luciferase reporter, primary screen, SH-SY5Y cells; SH-SY5Y APP 5'UTR luciferase reporter, luminescence; zero percent = DMSO vehicle wells; activation, % at 2 µM; 1% of 190,000 active; AID 1276, 2008;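 active = activation above a set limit, based on mean plus 3 SD of controls, cut at about 140% in these data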
PPC-1+TRAIL kill = compounds killing PPC-1 cancer cells with TRAIL present, primary screen, TRAIL potentiator project, ATPLite luminescence, uHTS; PPC-1 cells + TRAIL, ATPLite viability luminescence; cell killing (% activity), % at 4 µM or 5 µM; 0.41% of 220,000 active; AID 1443, 2008;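 active = cell killing above 50% in the first pass at 4 µM, then a duplicate retest at 5 µM averaging 50% or more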
Hits are given with their value; n = inactive; x = no result given.

SMILES | FLuc inhib CS | NF-kB neuron act | FLuc act counter | TRAIL sens C8 | APP 5'UTR act | PPC-1+TRAIL kill
Cc1occc1C(=O)N=Nc1c(O)n(C)c2ccccc12 | 60 | n | n | n | n | n
CC(C)c1ccc(/C=C/C2=NNC(=O)CC2)cc1 | n | 4.6 | n | n | 165 | n
C/C(=N\OCC(=O)Nc1ccccc1C(=O)O)c1cccs1 | n | n | n | n | n | n
Cc1cccc(C)c1-n1nnnc1C(c1ccnc2ccccc12)N(Cc1ccccc1)Cc1ccccc1 (centres undefined) | x | x | x | n | x | x
Cc1ccccc1C(=O)Nc1ccc2c(c1)OCCO2 | x | x | x | 61.8 | x | x
Nc1ccc(/C=C/C(=O)c2ccco2)cc1 | 54.8 | n | n | n | n | n
O=C(NCc1ccc(Cl)cc1)c1cc2ccccn2n1 | n | n | n | n | n | n
CC(C)(C)C(=O)Nc1ccc(NC(=O)c2ccco2)nc1 | x | x | x | 94.9 | x | x
CCc1cc2c(=O)n(-c3ccccc3)cnc2s1 | n | n | n | n | x | n
CN1/C(=C/c2cccc[n+]2CCO)Sc2ccccc21 | x | x | x | n | x | x
CC(C)(C)OC(=O)N/N=C\c1ccc[nH]1 | 62 | n | n | n | n | n
Cc1ccc(CNc2ccc3c(c2)ncn3C(C)(C)C)cc1 | n | n | n | n | 165 | n
O=C(CSc1nnc(-c2ccccc2Cl)o1)Nc1ccc2c(c1)OCCO2 | n | n | n | n | 140.9 | n
CSC(=S)N/N=C(\C)c1ccccc1 | n | 5.94 | n | n | n | n
COc1cccc(C(O)c2nc(-c3ccc(F)c(Cl)c3)cs2)c1 (centres undefined) | x | x | x | n | x | x
O[C@@H](c1cc(C(F)(F)F)nc2c(C(F)(F)F)cccc12)[C@H]1CCCCN1 | x | x | x | n | x | x
O=C(O)c1ccc(N/N=C/c2ccc(-c3ccccc3)cc2)cc1 | n | 10 | n | n | 186 | n
O=C(Nc1ccc2c(c1)CCC2)c1cc2ccccc2o1 | 54 | 11 | n | n | 185 | n
CN1CCN(c2ccc(NC(=O)c3cc4ccccc4o3)cc2)CC1 | x | x | x | n | x | x
CCOC(=O)c1ccc2nc(NC(=O)c3ccco3)sc2c1 | 51.0 | 4.63 | n | n | 276.8 | n
COc1cc(C#N)c(NC(=S)N2CCN(C(=O)c3ccco3)CC2)cc1OC | x | x | x | n | x | x
CCO/C(=C/c1sc2ccc(OC)cc2[n+]1CCCS(=O)(=O)[O-])CC | n | n | n | n | n | n
COc1cccc(/C=C2\CCc3ccccc3C2=O)c1 | x | x | x | 82 | x | n
CC(=O)Nc1ccc(-c2ccnc3c2CC(C)(C(=O)Nc2ccc(Cl)cc2)O3)cc1 (centres undefined) | x | x | x | n | x | x
COc1ccc(S(=O)(=O)N(C)C[C@@H]2OCCCC[C@H](C)Oc3ccc(NC(=O)Nc4ccc(C(F)(F)F)cc4)cc3C(=O)N([C@H](C)CO)C[C@H]2C)cc1 | x | x | x | n | x | x
SMILES | FLuc inhib CS | NF-kB neuron act | FLuc act counter | TRAIL sens C8 | APP 5'UTR act | PPC-1+TRAIL kill
Cc1cccc(NC(=O)c2cc3ccccc3o2)c1 | 66.1 | 6.7 | n | n | 177.8 | n
COCCN(CCOC)c1ncnc2c1cnn2-c1ccc(Cl)cc1 | n | n | n | n | n | n
C/C(=N\OC(=O)c1ccc(C)cc1)c1sc(C)nc1C | 76.0 | n | n | n | n | n
CC(=O)Nc1nc2ccc(-c3nc4ccccc4o3)cc2s1 | n | 5.5 | n | n | n | n
CC(=O)SCC(=O)N=c1sc2cc(F)ccc2n1C | n | n | n | n | n | n
O=C(Nc1ccccc1C(=O)Nc1ccccc1C(=O)O)c1ccccc1 | x | x | x | n | x | x
Cc1cnc2nc(-c3ccccc3)ccc2c1 | x | x | x | n | x | x
CCOC(=O)C(=C1Nc2ccccc2N1)n1c(-c2cccnc2)nc2ccccc21 | x | x | x | 71 | x | x
COc1ccc(/C(N)=N/OC(=O)CC2CCCCC2)cc1OC | x | x | x | 73 | x | x
N/C(=N\OC(=O)c1cccs1)C1(c2ccc(Cl)cc2Cl)CC1 | x | x | x | n | x | n
O=C(Nc1ccc(NC(=O)c2ccco2)nc1)c1ccccn1 | 60.9 | n | n | n | n | n
Cc1ccc(N/N=C(\C#N)C(=N)N2CCCCCC2)cc1 | 51.2 | 5.88 | n | n | 167.9 | n
CCOC(=O)c1sc2nc3c(cc2c1N)COC(C(C)C)C3 (centres undefined) | n | n | n | n | 145 | n
c1ccc2nc(-c3nc4ccccc4o3)ccc2c1 | 88 | n | n | 76 | n | n
Cc1ccc(S(=O)(=O)N2C[C@H]3C(=O)C[C@@H](c4ccccc4)N(S(=O)(=O)c4ccccc4[N+](=O)[O-])[C@H]3C[C@H]2c2ccccc2)cc1 | x | x | x | n | x | x
CCN(CC)c1ccc(/C=N/Nc2nc(C)cc(=O)[nH]2)c(O)c1 | n | n | n | n | n | 57.7
O=C(O)/C=C/C(=O)Nc1ccc(-c2ccccc2)cc1 | 53 | n | n | n | n | n
CCOC(=O)Cc1c(-c2cccc(Br)c2)nc2c3ccccc3ccn12 | x | x | x | n | x | x
CC(C)(C)c1nc2sc3c(c2c(=O)o1)CCCC3 | n | n | n | n | n | n
S=c1[nH]nc(-c2cccs2)n1/N=C/c1c(Cl)cccc1Cl | n | n | n | n | n | n
COc1cc(OC)nc(Nc2nc(C(N)Cc3ccc(Cl)cc3)cs2)n1 (centres undefined) | x | x | x | n | x | x
C=CCNC(=S)NNC(=O)COc1ccc2cc(Br)ccc2c1 | n | 3.4 | n | n | n | n
COc1ccc(C2=Nc3ccccc3N(C(=O)c3ccncc3)C2C(=O)NC(C)C)cc1 (centres undefined) | x | x | x | n | x | x
CC1(C)Oc2ccc(NC(=O)C3COc4ccccc4O3)cc2O1 (centres undefined) | n | 4.92 | n | n | 167.7 | n
O=C(O)c1cc(N2CCOCC2)nc2ccccc12 | x | x | x | n | x | x
SMILES | FLuc inhib CS | NF-kB neuron act | FLuc act counter | TRAIL sens C8 | APP 5'UTR act | PPC-1+TRAIL kill
O=C(NCc1ccccc1)c1cc(-c2cccs2)on1 | n | n | n | n | n | n
Cc1coc2c1C(=O)C(=O)c1c-2ccc2c(C)cccc12 | x | x | x | 53.6 | x | n
N/C(=N\OC(=O)c1ccco1)c1ccc(Cl)cc1 | n | n | n | n | 158 | n
CCOC(=O)C1=C[C@@H](C(C)C)N(S(=O)(=O)c2ccc(C)cc2)[C@H]1c1ccc(C(F)(F)F)cc1 | x | x | x | n | x | x
COc1cc(CN2C(=O)C(C)ON=C2c2cccs2)cc(OC)c1 (centres undefined) | x | x | x | n | x | x
O=C(c1cc(Cl)cc(Cl)c1)N1CCC2CC1c1cc(N3CCCCC3)ccc12 (centres undefined) | x | x | x | n | x | x
O=C(/C=C/c1ccc2c(c1)OCCCO2)c1ccccc1O | 77.3 | 3.61 | n | n | 215.7 | n

Screening results deposited in PubChem by several laboratories.
